In paper PMC3073091 (Chromatographia, 2011):

Assays:
[1] = stability of DL76 in rat serum QC samples under storage and process conditions; format: in vitro ADME; settings: bench top, post preparative, freeze/thaw, long term
[2] = pilot pharmacokinetic study in rats after intravenous administration; format: in vivo, rat
Procedure, shortened: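 Male Wistar rats (13–15 weeks, 200–220 g) were fasted overnight with free water access. They received 3 mg kg−1 i.v. in 0.9% saline. Under thiopental (70 mg kg−1), blood was taken by decapitation at 5, 10, 30, 60, 120 and 240 min (n = 5 per time). Serum was stored at −30 °C, then 100 µL was extracted into ethyl acetate with internal standard for LC–MS–MS. Non-compartmental analysis used mean concentrations: t1/2 = 0.693/λz, Cl = dose/AUC0-inf, Vss = D·AUMC/AUC².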

human H3 receptor = settings: read-out: hKi; human H3 receptor stably expressed in CHO-K1 cells; preliminary pharmacological studies; cited from earlier work
[3] = male, Wistar, rat, serum, iv, 3 mg/kg

For CC(C)(C)c1ccc(OCCCN2CCCCC2)cc1 [DL76, 1-[3-(4-tert-butylphenoxy)propyl]piperidine], the “stability in rat serum (all storage and process tests)” value [1] was “good stability”, the clearance [2, 3] was 217 mL/min/kg and the half-life [2, 3] was 1.41 h. The “serum concentration of DL76 in a representative rat serum sample” value ([2]; rat serum after i.v. 3 mg kg^−1, time not stated) was 67.82 ng/mL and the Ki (human H3 receptor) was 22 ± 3 nM.
